Laboratory results from ChEMBL document CHEMBL1127362, “Synthesis and pharmacological evaluation of isoindolo[1,2-b]quinazolinone and isoindolo[2,1-a]benzimidazole derivatives related to the antitumor agent batracylin” (J Med Chem, 1994).
pIC50: −log10 of the molar value.

Key:
CCRF-CEM = experiment: Tested for the inhibitory activity against CCRF CEM T- cell leukemia cells; type: functional, cell-based; conditions: Homo sapiens
In short: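 MTT microtiter tetrazolium assay; CCRF CEM cells seeded at 30 000 cells/well and allowed to attach. Each dose tested in four replicate plates, each with eight DMSO-only control wells.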

Rattus norvegicus = species on record: Rattus norvegicus; experiment: Nuclear count minus the highest cytoplasmic count determined in rat hepatocytes for each cell; type: functional, Hepatocyte
In short: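 Hepatocytes isolated from F-344 rats (220–300 g), ~5 × 10⁶ cells seeded on coverslips; after 2 h washed, refed with serum-free Williams medium E and exposed together to 10 μCi/mL tritiated thymidine (50–90 Ci/mmol) plus compound in DMSO. Autoradiography after 18–20 h; 20 cells counted per slide, triplicate per concentration, mean ± SD of two experiments. Positive requires net grains >0 with dose response.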

[1] = test system: DNA topoisomerase II (Bos taurus); experiment: Relative potency to cause 90% of topoisomerase II-mediated cleavage of liner 8.4-kb YEPG DNA

| Compound | pIC50 (CCRF-CEM) | Net grain counts (Rattus norvegicus) | Relative activity [1] |
| --- | --- | --- | --- |
| Nc1ccc2c(c1)CN1C(=O)c3ccccc3C1=N2 [DANIQUIDONE] | 4.85 | 93.1 | – |
| Cc1cccc(N)c1N1C(=O)c2ccccc2C1=O | 4.15 | -8.7 | 0 |
| O=C1c2ccccc2-c2nc3ccccc3n21 | 4.17 | -7.4 | 0 |
| COc1cc([C@@H]2c3cc4c(cc3[C@@H](O[C@@H]3O[C@@H]5CO[C@@H](C)O[C@H]5[C@H](O)[C@H]3O)[C@H]3COC(=O)[C@H]23)OCO4)cc(OC)c1O [ETOPOSIDE] | 8.70 | -7.5 | – |
| COc1ccc(N)c(N2C(=O)c3ccccc3C2=O)c1 | < 3.70 | -8.9 | 0 |
| Nc1ccc2nc3n(c2c1)C(=O)c1ccccc1-3 | < 3.70 | -4.4 | 0 |
| O=C1c2ccccc2C2=Nc3ccc([N+](=O)[O-])cc3CN12 | < 3.82 | 10.5 | 0 |
| Cc1cccc2nc3n(c12)C(=O)c1ccccc1-3 | < 3.70 | -3.7 | 0 |
| COc1ccc2nc3n(c2c1)C(=O)c1ccccc1-3 | < 3.70 | -3.6 | 0 |
| O=C1c2ccccc2C2=Nc3ccncc3CN12 | 3.99 | -5.2 | 0.1 |
| O=C1c2ccccc2-c2nc3ccncc3n21 | < 3.70 | -10.5 | 0 |
| Cc1cccc2c1nc1n2C(=O)c2ccccc2-1 | < 3.70 | -3.5 | 0 |
| O=C1c2ccccc2-c2nc3ccc(O)cc3n21 | < 3.70 | – | 0 |
| Cc1cccc(N2C(=O)c3ccccc3C2=O)c1[N+](=O)[O-] | < 3.70 | -4.1 | 0 |
| O=C1c2ccccc2C2=Nc3ccccc3CN12 | 4.22 | -4.5 | 1 |
